In ChEMBL document CHEMBL1123965, “Substituted 1,3,4-thiadiazoles with anticonvulsant activity. 4. Amidines” (J Med Chem, 1988) one finds ED50, TD50 and LD30 data, which are given here for 18 compounds.

Data set [1] relates to Mus musculus. The experiment in a line: Anticonvulsant activity in mouse maximal electroshock test 1 hr following p.o. administration. As to conditions: po. It is filed as functional. In outline: (§1)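 Male BKW mice (LACA origin), 18–22 g; compound dissolved or suspended in 2% Tween 80 in distilled water, given po, tested 1 h later. Corneal electrodes delivered 4-ms pulses, 50 Hz, 80 V for 0.3 s. End point was block of hind limb tonic seizure; ED50 with limits from probit analysis (Bliss computerized method).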

The test system of data set [2] is Mus musculus. The experiment in a line: Anticonvulsant activity in mouse maximal metrazole seizure test 1 hr following p.o. administration. The conditions noted are these: po. It counts as functional. The method, boiled down:
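Male BKW mice (LACA origin), 18–22 g, dosed orally with compound in 2% Tween 80/distilled water (solution or suspension). Leptazol 120 mg/kg ip given 1 h after oral dose to provoke maximal seizures. ED50 with limits obtained by Bliss probit analysis.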

Data set [3] is described as follows: The dose at which 50% of the mouse fell off the rotarod. It counts as ADME, organism-based. As to conditions: in vivo. In outline:
(§2)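 Male BKW mice (18–22 g), trained beforehand to stay on a 3-cm-diameter rod turning at 16 rpm; dosed po in 2% Tween 80/water and tested 1 h later. TD50 (dose at which half fall off) by probit analysis. Sedation, ataxia, loss of righting reflex and death noted by visual observation after oral dosing.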

Data set [4] has as its system Mus musculus. The experiment in a line: The dose at which 50% of the mouse fell off the rotarod; Sedative at 100 mg/kg. It is filed as ADME, organism-based. Further details: dose 100 mg/kg. As to conditions: in vivo. The method, boiled down:
as §2

Data set [5] has as its system Mus musculus. Nature of the data set: Anticonvulsant activity in mice (1h after dosing, po) was determined by maximal electroshock test. It is filed as functional. In outline: as §1
In data set [6] the test system is Mus musculus. The experiment in a line: The dose at which 50% of the mouse fell off the rotarod; Toxic at 200 mg/kg. It is filed as toxicity, organism-based. Further details: dose 200 mg/kg. The conditions noted are these: in vivo. The method, boiled down:
as §2

Data set [7] relates to Mus musculus. The experiment in a line: The dose at which 50% of the mouse fell off the rotarod; Sedative at 142 mg/kg. As to conditions: in vivo. It counts as ADME, organism-based. Further details: dose 142 mg/kg. In outline: as §2
The species entered for data set [8] is Mus musculus. Nature of the data set: Lethal dose was determined. As to conditions: in vivo. It counts as toxicity, organism-based. The method, boiled down: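 Male BKW mice (LACA origin, 18–22 g) were dosed orally with compound dissolved or suspended in 2% Tween 80 in distilled water. Before anticonvulsant testing, animals were observed visually for sedation, ataxia, loss of righting reflex and death. The value is reported in the rotorod column, which was read 1 h after oral dosing.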

Regarding `CC(=N)Nc1nnc(-c2ccccc2C(F)(F)F)s1`, the ED50 turned out to be 18 mg/kg in data set [1] and 19 mg/kg in data set [2]. Besides, the TD50 in data set [3] was about 80 mg/kg.
In turn, `CC(=N)Nc1nnc(-c2ccccc2-c2ccccc2)s1` showed a TD50 in data set [3] of over 100 mg/kg.
Turning to `CCCC/N=C(/C)Nc1nnc(-c2ccccc2C)s1`, the ED50 in data set [1] was 48 mg/kg; in data set [2], 46 mg/kg. The compound further had a TD50 in data set [3] of over 100 mg/kg.
Regarding `CC(=N)Nc1nnc(-c2ccccc2C)s1`, the ED50 came out at 78 mg/kg in data set [2] and 200 mg/kg in data set [5]. Moreover, in data set [4], the TD50 entry is recorded as “Sedative at 100 mg/kg”.
With `CC(=N)Nc1nnc(Cc2ccccc2)s1`, the ED50 amounted to 31 mg/kg in data set [1] and 50 mg/kg in data set [2]. Further, the TD50 in data set [3] stood at 200 mg/kg.
As to `CCCC/N=C(\Nc1nnc(-c2ccccc2-c2ccccc2)s1)C(C)C`, the 50% effective dose (ED50) in data set [1] is over 200 mg/kg; in data set [2], over 100 mg/kg.
As for `C/C(=N/Cc1ccccc1)Nc1nnc(-c2ccccc2C)s1`, the values for the ED50 in data set [1] and in data set [2] were 86 mg/kg and 102 mg/kg, respectively. The TD50 in data set [3] was over 200 mg/kg.
Turning to `Cc1ccccc1-c1nnc(C2=NCCN2)s1`, the ED50 is over 100 mg/kg in data set [1] and over 200 mg/kg in data set [2].
As to `CCCC/N=C(/C)Nc1nnc(-c2ccccc2-c2ccccc2)s1`, the median effective dose (ED50) came to 121 mg/kg in data set [1] and 90 mg/kg in data set [2]. In data set [3], this compound yielded a TD50 of over 200 mg/kg.
For the compound `CCCC/N=C(\N)c1nnc(-c2ccccc2C)s1`, the ED50 in data set [1] was over 200 mg/kg; in data set [2], about 142 mg/kg. In data set [6], the TD50 entry is listed as “Toxic at 200 mg/kg”.
On to `C/C(=N\c1nnc(-c2ccccc2C)s1)N1CCOCC1`, for which the results for the ED50 in data set [1] and in data set [2] were 108 mg/kg and 148 mg/kg, respectively. The TD50 entry in data set [7] is given as “Sedative at 142 mg/kg”.
On to `c1ccc(-c2ccccc2-c2nnc(C3=NCCN3)s2)cc1`, for which the median effective dose (ED50) amounted to 103 mg/kg in data set [1] and 77 mg/kg in data set [2]. Besides, in data set [8], the LD30 came out at 200 mg/kg.
On to `CCCC/N=C(/Cc1ccccc1)Nc1nnc(-c2ccccc2C(F)(F)F)s1`, for which the values for the ED50 in data set [1] and in data set [2] were over 200 mg/kg and over 100 mg/kg, respectively.
`N=C(Cc1ccccc1)Nc1nnc(Cc2ccccc2)s1`: the ED50 in data set [1] amounted to 86 mg/kg; in data set [2], 45 mg/kg. The compound also returned a TD50 in data set [3] of over 500 mg/kg.
The like results for `CCCC(=N)Nc1nnc(-c2ccccc2C(F)(F)F)s1` were, in that order, 63 mg/kg, 60 mg/kg and 150 mg/kg.
As to `Cc1ccccc1-c1nnc(/N=C/Nc2nnc(-c3ccccc3C)s2)s1`, the median effective dose (ED50) in data set [1] and in data set [2] was over 200 mg/kg each time.
On to `CCN(CC)/C(C)=N/c1nnc(-c2ccccc2C)s1`, for which the figures for the ED50 in data set [1] and in data set [2] were 81 mg/kg and 84 mg/kg, respectively. This compound also yielded a TD50 in data set [3] of over 200 mg/kg.
Regarding `CCCC/N=C(/C)Nc1nnc(-c2ccccc2C(F)(F)F)s1`, the ED50 in data set [1] was 33 mg/kg; in data set [2], 21 mg/kg. In data set [3], this compound registered a TD50 of about 70 mg/kg.
